The values below come from ChEMBL document CHEMBL1126809, “Effects of solvation on the ionization and conformation of raclopride and other antidopaminergic 6-methoxysalicylamides: insight into the pharmacophore” (J Med Chem, 1993).

Structures are written as SMILES.

The nature of series [1]: Dissociation constants determined by potentiometry at 25 degree celsius (Amino group). The class given is physicochemical. Summed up:
(§1)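 Potentiometric titration at 25 ± 1 °C with ionic strength held at 0.1 M by KCl. Excess HCl added, then back-titrated with 0.01 N NaOH. Curves run in triplicate. pKa derived by non-logarithmic linearization of the titration curve, corrected for dilution during titration.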

Series [2] in a line: Dissociation constants determined by potentiometry at 25 degree celsius (phenolic group). The class given is physicochemical. An outline of the steps: as §1
Series [3] can be described thus: The isoelectric point (pI) as the arithmetic mean of pKa1 and pKa2. In kind it is physicochemical.
Series [4] can be described thus: Percent of zwitter ion formed, was determined at pH 7.4. The class given is ADME.

For the compound `CCN1CCC[C@H]1CNC(=O)c1c(O)cccc1OC`, in series [1], the PKa2 was 9.56. The same compound had a PKa1 in series [2] of 8.7. In series [3], this compound yielded a pI of 9.13. In addition, in series [4], the Z is 5%.
For the compound `COc1c(Cl)cc(Cl)c(O)c1C(=O)NC1CCN(C)CC1`, the PKa2 in series [1] worked out at 9.12. In series [2], the PKa1 came out at 5.96. The same compound yielded a pI in series [3] of 7.54. This compound displayed a Z in series [4] of 95%.
Taken in the same sequence, the figures for `CCc1cc(Cl)c(OC)c(C(=O)NC[C@@H]2CCCN2CC)c1O` [ETICLOPRIDE] were 9.67, 6.93, 8.3 and 74%.
Taken in the same sequence, the figures for `CCN1CCC[C@H]1CNC(=O)c1c(OC)ccc(Cl)c1O` were 9.66, 7.13, 8.4 and 65%.
The matching figures for `CCc1cc(Cl)c(O)c(C(=O)NC[C@@H]2CCCN2CC)c1OC`: 9.6, 6.88, 8.24 and 76%.
With `CCc1ccc(OC)c(C(=O)NC[C@@H]2CCCN2CC)c1O`, the PKa2 in series [1] came out at 9.57. In series [2], this compound returned a PKa1 of 8.71. The pI in series [3] is on record as 9.14. In series [4], this compound came in with a Z of 5%.
The matching figures for `CCN1CCC[C@H]1CNC(=O)c1c(O)c(Cl)cc(Cl)c1OC` [RACLOPRIDE]: 9.21, 5.81, 7.51 and 96%.
On to `CCN1CCC[C@H]1CNC(=O)c1c(OC)ccc([N+](=O)[O-])c1O`, for which the PKa2 in series [1] is recorded as 9.16. For the same compound, the PKa1 in series [2] was found to be 5.81. Also, in series [3], the pI was found to be 7.49. Also, the Z in series [4] is 96%.
The matching figures for `CCc1cc(CC)c(OC)c(C(=O)NC[C@@H]2CCCN2CC)c1O`: 9.55, 7.28, 8.42 and 56%.
The matching figures for `CCN1CCC[C@H]1CNC(=O)c1c(O)c(Br)cc(Br)c1OC`: 9.18, 5.94, 7.56 and 95%.
